KCNQ1 block = inhibitors of human KCNQ1 channel, primary screen, cell-based, thallium flux, high-throughput; Potassium voltage-gated channel subfamily KQT member 1 (Homo sapiens), P51787; CHO-K1 KCNQ1, FluxOR thallium flux fluorescence; hits give high values; B-score at 10 µM; hit rate 1.3% among 310,000;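 active = compounds whose thallium flux B-score, printed positive for inhibition, exceeds three library SD while starting fluorescence stays within three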;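 also: channel opened by potassium depolarization with thallium stimulus after 20 min compound exposure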
Target sequence (P51787 whole entry, looked up): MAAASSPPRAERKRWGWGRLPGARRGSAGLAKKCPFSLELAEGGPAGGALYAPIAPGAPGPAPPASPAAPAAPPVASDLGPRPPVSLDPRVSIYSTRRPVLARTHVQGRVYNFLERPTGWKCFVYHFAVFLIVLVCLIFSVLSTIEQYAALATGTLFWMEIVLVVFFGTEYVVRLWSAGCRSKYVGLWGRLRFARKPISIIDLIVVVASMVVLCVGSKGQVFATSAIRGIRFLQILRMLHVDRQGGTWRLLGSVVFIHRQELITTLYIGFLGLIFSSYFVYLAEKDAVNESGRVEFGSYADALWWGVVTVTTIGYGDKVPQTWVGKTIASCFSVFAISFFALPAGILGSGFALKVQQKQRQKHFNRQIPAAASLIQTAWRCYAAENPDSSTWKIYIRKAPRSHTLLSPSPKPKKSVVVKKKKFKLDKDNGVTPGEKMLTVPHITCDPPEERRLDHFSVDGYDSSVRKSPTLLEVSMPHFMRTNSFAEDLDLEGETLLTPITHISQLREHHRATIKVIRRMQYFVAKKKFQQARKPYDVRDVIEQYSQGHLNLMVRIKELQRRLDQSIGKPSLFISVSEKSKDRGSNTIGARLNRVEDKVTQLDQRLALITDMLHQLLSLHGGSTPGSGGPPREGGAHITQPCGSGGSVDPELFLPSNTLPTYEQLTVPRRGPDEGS
hERG protect = hERG rescue from dofetilide block, primary screen, cell-based, CHO-hERG, FluxOR thallium flux, dofetilide IC70; Voltage-gated inwardly rectifying potassium channel KCNH2 (Homo sapiens), Q12809; dofetilide IC70 present; activation (rescue from dofetilide block), less the hit threshold, % at 10 µM; hit rate 0.51% among 310,000; AID 1511, 2009;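 active = activation above the mean of controls blocked by dofetilide plus 5 SD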;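 also: thallium influx through hERG after potassium depolarization seen as dye fluorescence rise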
KCNK9 inh = KCNK9 potassium channel inhibitors, primary screen, HEK293 cells, thallium flux; Potassium channel subfamily K member 9 (Homo sapiens), Q9NPC2; FluxOR thallium flux fluorescence; hits give low values; B-score at 10 µM; hit rate 1.2% among 310,000; AID 488922, 2010;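 active = ratio B-score over 3 SD below the library mean, with starting fluorescence within 5 SD of its mean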;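 also: negative B-score means less thallium flux so channel inhibition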
KCNQ1 pot = potentiators or activators of KCNQ1 channel, primary screen, cell-based, thallium flux, high-throughput | Potassium voltage-gated channel subfamily KQT member 1 (Homo sapiens), P51787 | CHO-K1 KCNQ1, thallium flux FluxOR fluorescence; hits give high values | B-score at 10 µM | hit rate 0.35% among 310,000;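 active = fluorescence ratio B-score, a plate-corrected score, at least three library SD, with initial intensity B-score within 5 SD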
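System: CHO-K1 cells stably expressing KCNQ1 / Medium: assay buffer for compound exposure, DMSO matched across wells / Reagent: thallium- and potassium-containing depolarizing buffer / Compound: one concentration, matched DMSO / Incubation: 20 min compound pretreatment at room temperature / Measured by: kinetic FluxOR fluorescence, 10 s baseline plus 110 s post-stimulus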
KCNK3 inh = human KCNK3 channel inhibitors, primary screen, CHO cells, FluxOR thallium flux, B-score. B-score at 10 µM. hit rate 0.84% among 340,000. FluxOR fluorescence; hits give low values;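 active = B-score under library mean minus 4 SD, starting fluorescence ratio at most library mean plus 5 SD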;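 also: more negative B-score means stronger inhibition of thallium flux through KCNK3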
KCNQ1 inh valid = KCNQ1 potassium channel inhibitors, confirmation, cell-based, Tl flux, duplicate | KCNQ1 cell line, FluxOR thallium flux fluorescence | hit rate 93% among 1,600 | inhibition, % at 10 µM | shares compounds with KCNQ1 block | AID 588353, 2011;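 active = primary screen active, with duplicate mean exceeding buffer control mean plus 3 SD of buffer wells, cut at about 28% in these data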;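 also: 0% = buffer control ratio and 100% = XE991 inhibitor control ratio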
CHO KCNQ1 ctr = thallium flux effects in parental CHO cells, counter-screen for KCNQ1 inhibitor project, cell-based, Tl flux; fluorescence ratio (Tl flux) at 10 µM; hit rate 21% among 1,600; parental CHO-K1, FluxOR thallium flux fluorescence ratio; hits give low values; zero means no signal rise above baseline; shares compounds with KCNQ1 block; AID 588366, 2011;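 active = mean of duplicate thallium-flux fluorescence ratios in parental host cells more than 5 SD below the buffer control mean, cut at about 0.38 in these data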;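 also: ratio is peak minus minimum fluorescence divided by baseline fluorescence; actives read low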
KCNQ1 ephys val = KCNQ1 channel inhibitors, confirmation, orthogonal assay, cell-based, automated electrophysiology; AID 624120, 2012; shares compounds with KCNQ1 block; calls only at 10 µM; hit rate 20% among 490; KCNQ1-CHO cells, automated patch clamp current;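 active = KCNQ1 current drop exceeding 3 SD of negative control wells, seen in both duplicate runs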;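 also: steady state current during a 2 s step from -80 to +40 mV; negative values mean current inhibition and positive values mean potentiation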
KCNQ2 spec = KCNQ2 channel inhibition, selectivity assay for KCNQ1 inhibitor project, cell-based; hit rate 71% among 1,600; KCNQ2 cells, FluxOR thallium flux fluorescence; inhibition, % at 10 µM; shares compounds with KCNQ1 block;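 active = mean percent inhibition of the KCNQ2 thallium signal more than 5 SD above the buffer-only control wells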;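 also: KCNQ2 expressed in CHO cells; 0% = buffer control wells and 100% = XE-991 inhibitor control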
KCNQ1-KCNE1 inh = KCNQ1/KCNE1 channel inhibition, selectivity assay for KCNQ1 inhibitor project, CHO-K1 cells, thallium flux, FluxOR. hit rate 77% among 1,600. shares compounds with KCNQ1 block. FluxOR thallium flux fluorescence. inhibition, % at 10 µM;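 active = mean percent inhibition of duplicate wells above the buffer-only control mean plus 3 SD of those controls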;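 also: 0% = buffer only wells and 100% = XE-991 inhibitor control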
An asterisk follows results filed as active; i = inactive; x = no result given; + = active, no number. Shown are actives, neighbours in structure and some others; about 3.1% of the full set was active somewhere.

SMILES	KCNQ1 block	hERG protect	KCNK9 inh	KCNQ1 pot	KCNK3 inh	KCNQ1 inh valid	CHO KCNQ1 ctr	KCNQ2 spec	KCNQ1-KCNE1 inh	others
COC(=O)c1ccccc1N/C=C1\CCc2c(c(C)nn2-c2ccccn2)C1=O	6*	-15	i	i	i	96*	0.51	97%*	141%*	KCNQ1 ephys val=i
COc1cccc(CNC(=O)CCNC(=O)Cn2ccc3ccccc3c2=O)c1	7*	-17	i	i	i	0	0.56	i	i
Cc1ccsc1C(=O)OCc1csc(-c2ccccc2)n1	7*	-12	-7.8*	i	i	146*	0.41	127%*	+	KCNQ1 ephys val=i
CCCCN(c1nc2ccccc2nc1Cl)S(=O)(=O)c1ccc(C)cc1	11*	-24	i	i	i	107*	0.36*	118%*	144%*
Cc1sc2ncnc(NCC(O)c3ccccc3)c2c1C (stereo unspecified)	i	-16	i	i	i	x	x	x	x
COc1cc(Br)c(CCNC(=O)c2ccco2)cc1OC	i	-7	i	i	i	x	x	x	x
Cc1ccc(-c2csc(NC(=O)CSc3nc4ccccc4c(=O)n3CCCN(C)C)n2)cc1	8*	-46	i	i	i	118*	0.29*	101%*	154%*
O=C(Nc1ccncc1)Nc1cccc(F)c1	8*	-17	i	i	i	48*	0.55	i	42%*
CC(=O)c1cccc(NC(=O)C(C)OC(=O)C2CCC2)c1 (stereo unspecified)	i	-4	i	i	i	x	x	x	x
CCCc1nn(-c2ccccc2)c2c1C(c1cccs1)C(C#N)=C(N)O2 (stereo unspecified)	7*	-4	i	i	i	0	0.41	i	i
CCOc1ccc2oc(C(=O)N3CCN(c4ccccc4OCC)CC3)c(C)c2c1	6*	-21	i	i	i	125*	0.42	131%*	+	KCNQ1 ephys val=i
Cc1ccc(C(=O)C2C(=O)c3ccccc3C2=O)cc1	i	-8	i	i	i	x	x	x	x
CC(C)Cn1c(=O)c(C(=O)Nc2ccccc2S(N)(=O)=O)c(O)c2ccccc21	8*	-9	i	i	i	118*	0.41	63%*	148%*
COc1cccc(NC(=O)COc2cc(O)c3c(c2)OC(C)(C)CC3=O)c1	7*	-13	i	i	i	49*	0.44	78%*	70%*
Clc1ccc2[nH]c(-c3ccccc3)cc2c1	9*	-3	i	i	i	131*	0.52	92%*	132%*	KCNQ1 ephys val=i
COc1ccc2nc(-c3ccccc3)cc(C(=O)OCC(=O)N3CC(C)OC(C)C3)c2c1 (stereo unspecified)	x	x	x	x	i	x	x	x	x
O=C(Cn1nnc2ccccc21)OCC(=O)c1ccc(Cl)cc1	7*	-12	i	i	x	0	0.48	i	42%*
CC(=O)c1ccc(N=C2C(=O)Nc3ccccc32)cc1	i	-3	i	i	i	x	x	x	x
CCCCCC(=O)NC(=S)NC1C2CC3CC(C2)CC1C3 (stereo unspecified)	7*	-10	i	i	i	66*	0.48	79%*	64%*
O=C(CNCCC1=CCCCC1)Nc1ccccc1N1CCCCC1	8*	-19	i	i	i	132*	0.37*	110%*	179%*
CCOC(=O)NN=C1CCC(c2ccccc2)CC1 (stereo unspecified)	i	-11	i	i	i	x	x	x	x
O=C(/C=C/c1ccccc1)Nc1cccc(C(=O)N2CCCC2)c1	x	x	x	x	i	x	x	x	x
Cc1cc(C)c(-c2cc(NC(=O)COC(=O)c3ccc(NC(=O)CC#N)cc3)n(-c3ccccc3)n2)cc1C	6*	-9	i	i	i	156*	0.47	64%*	137%*	KCNQ1 ephys val=i
S=C(Nc1ccccc1)N1CCn2cccc2C1c1cccnc1 (stereo unspecified)	i	-11	i	i	i	x	x	x	x
O=S(=O)(c1ccc2[nH]c3c(c2c1)CCCC3)N1CCCCC1	9*	-3	i	i	i	88*	0.45	75%*	110%*	KCNQ1 ephys val=+
SMILES	KCNQ1 block	hERG protect	KCNK9 inh	KCNQ1 pot	KCNK3 inh	KCNQ1 inh valid	CHO KCNQ1 ctr	KCNQ2 spec	KCNQ1-KCNE1 inh	others
CCNc1nc(NCC)n2c(SCC(=O)Nc3ccc(F)cc3)nnc2n1	i	-6	i	i	i	x	x	x	x
COC(=O)c1sccc1NC(=O)Nc1ccc(C)c(C)c1	i	-11	i	i	i	x	x	x	x
CCCCNc1c2c3c(cccc3n(C)c1=O)C(=O)c1ccccc1-2	29*	-38	i	i	i	+	0.013*	i	i
CCOc1ccc(CN2CCN(CC3CC3)CC2CCO)cc1 (stereo unspecified)	i	-10	i	i	i	x	x	x	x
CC(=O)c1ccc(NC(=O)Nc2cccc(Cl)c2)cc1	8*	-17	i	i	i	88*	0.47	61%*	i	KCNQ1 ephys val=i
COC(=O)c1cc(OC)c(OC)cc1NC(=S)Nc1cccc(Cl)c1	7*	-6	i	i	i	60*	0.51	i	i
Cc1ccc(NC(=O)Nc2ccc(F)cc2)cc1Cl	10*	-7	i	i	i	70*	0.45	61%*	i
Cc1ccc(-c2nn(-c3ccccc3)cc2C=C2C(=O)CC(C)(C)CC2=O)cc1	i	-9	i	i	i	x	x	x	x
Cc1cccc(OCCC(=O)Nc2ccc(F)c(F)c2)c1	8*	7.8*	i	i	i	28*	0.54	74%*	i
Cc1cc(=O)[nH]c(SCC(=O)/C=C2\N(C)c3ccccc3C2(C)C)n1	11*	-22	i	i	i	106*	0.48	88%*	79%*	KCNQ1 ephys val=i

High-throughput results (PubChem BioAssay)
